The text below walks through data of paper PMC3190289 (Clinical and Experimental Gastroenterology, 2011).

Each structure is given as a SMILES string. Read-outs that look alike come from different tables or passages of the source.

Data set [1] in a line: Plasma pharmacokinetics after single oral doses in healthy subjects. It is filed as in vivo, human. As to conditions: for Subjects with detectable plasma concentrations: single oral dose; for AUC values in CYP2C19 poor metabolizers relative to overall means: two CYP2C19 poor metabolizer subjects.
The nature of data set [2]: Safety analysis: treatment-emergent adverse events after single doses. The data set is classed as in vivo, human. As to conditions: healthy subjects; for Incidence of treatment-emergent adverse events: single-dose administration. The essentials:
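Open-label two-period crossover in 44 subjects aged 20–54. Each period gave one oral dose after an overnight fast of at least 8 h, with a 60-min postdose fast; washout at least 7 days. All dosed subjects were analysed. A treatment-emergent AE started or worsened after first dose and within 30 days of last dose. Terms were coded to MedDRA 13.1 system organ class and preferred term; the investigator judged relatedness. Results were summarised descriptively per regimen.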

The conditions of data set [3]: cited from earlier work.
The subject of another data set is intragastric pH. As to conditions: cited from earlier work.
Where [4] appears, read: postdose, single dose 60 mg, healthy subjects.

For the compound `Cc1c(OCC(F)(F)F)ccnc1C[S@@+]([O-])c1nc2ccccc2[nH]1` [dexlansoprazole], the “Subjects with detectable plasma concentrations” value in data set [1] (12 hours postdose) stood at 100%. Also, the “Subjects with detectable plasma concentrations” value in data set [1] (16 hours postdose) was found to be 88%. Further, in data set [1] (24 hours postdose), the “Subjects with detectable plasma concentrations” value is 63%. Further, in data set [1] (setting [4]), the “Time of first peak of mean plasma concentration-time curve” value was “approximately 2 hours” and the “Time of second peak of mean plasma concentration-time curve” value was approximately 5 h. In addition, the “AUC values in CYP2C19 poor metabolizers relative to overall means” value in data set [1] is listed as “substantially higher”. In addition, in data set [2] (single dose), the “Adverse events considered related to the study drug by the investigator” value is “only one adverse event (nausea)”, the Incidence of flatulence is given as 5%, the Incidence of headache was determined as 9% and the “Incidence of joint injury” value turned out to be 5%. Besides, the “Incidence of treatment-emergent adverse events” value in data set [2] was 21%. The “Time of first peak of plasma concentration-time profile” value in data set [3] (after administration) is 1 to 2 h. The Half-life in data set [3] was 1 to 2 h. For the same compound, the “Time of second peak of plasma concentration-time profile” value in data set [3] (postdose) is 4 to 5 h. In addition, the “Percentage of time with intragastric pH > 4” value in the data set with intragastric pH (0–24 hours after the same dose (60 mg)) is reported as “approximately 60%”.

Regarding `COc1ccc2nc([S@@+]([O-])Cc3ncc(C)c(OC)c3C)[nH]c2c1` [esomeprazole], the “Subjects with detectable plasma concentrations” value came to 80% in data set [1] (12 hours postdose), 39% in data set [1] (16 hours postdose) and 9% in data set [1] (24 hours postdose). Moreover, the “AUC values in CYP2C19 poor metabolizers relative to overall means” value in data set [1] is on record as “substantially higher”. For the same compound, the “Adverse events reported by two or more subjects” value in data set [2] (single dose) is recorded as “No adverse event”. Further, the “Incidence of treatment-emergent adverse events” value in data set [2] was 14%. Also, the “Increase in bioavailability at steady state” value in data set [3] (after five days of once-daily dosing) was approximately 2.5 fold. In data set [3] (postdose), the “Time of maximum plasma concentrations” value is “approximately 1.6 hours”. Besides, the “Percentage of time with intragastric pH > 4” value is reported as 54% with intragastric pH (0–24 hours after the same dose (40 mg), ref 10) and 52% in the data set on intragastric pH (0–24 hours after the same dose (40 mg), ref 12).
